Measured values reported in ChEMBL document CHEMBL1158519, “Syntheses and antibacterial activity studies of new oxazolidinones from nitroso Diels-Alder chemistry” (2010).

Experiments:
Format in all cases: functional
Conditions in all cases: read-out: DIZ
Enterococcus faecalis [1] = assay: Antimicrobial activity against Enterococcus faecalis ATCC 49532 at 2 mM after overnight incubation by agar diffusion method
Summary of the method: (§1)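 Agar diffusion: 9 mm wells cut in Standard I Nutrient Agar or Mueller Hinton II agar, each loaded with 50 µl of a 2.0 mM compound solution in 1:9 DMSO:MeOH. Ciprofloxacin was run as control at 5 µg/mL in H2O. Plates were incubated at 37 °C for 24 h, and the inhibition zone diameter was read in mm. Zones were flagged as partially clear, unclear with colonies, or faint.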

Micrococcus luteus = assay: Antimicrobial activity against Micrococcus luteus ATCC 10240 at 2 mM after overnight incubation by agar diffusion method; summary of the method: as §1
Bacillus subtilis = assay: Antimicrobial activity against Bacillus subtilis ATCC 6633 at 2 mM after overnight incubation by agar diffusion method; summary of the method: as §1
Pseudomonas aeruginosa [2] = assay: Antimicrobial activity against Pseudomonas aeruginosa K799/61 mutant at 2 mM after overnight incubation by agar diffusion method
Summary of the method: (§2)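 Agar well diffusion: 50 µl of a 2.0 mM solution in 1:9 DMSO:MeOH placed in 9 mm wells cut in nutrient agar or Mueller Hinton II agar; plates incubated 37 °C for 24 h, then inhibition zone diameter measured in mm. Zones scored as clear, partially clear, unclear (many colonies inside) or faint. Ciprofloxacin positive control at 5 µg/mL in water.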

Mycolicibacterium vaccae = assay: Antimicrobial activity against Mycobacterium vaccae IMET 10670 at 2 mM after overnight incubation by agar diffusion method; summary of the method: as §1
Pseudomonas aeruginosa [3] = assay: Antimicrobial activity against wild type Pseudomonas aeruginosa K799 at 2 mM after overnight incubation by agar diffusion method; summary of the method: as §1
Staphylococcus aureus [4] = assay: Antimicrobial activity against wild type Staphylococcus aureus SG 511 at 2 mM after overnight incubation by agar diffusion method; summary of the method: as §1
Escherichia coli [5] = assay: Antimicrobial activity against Escherichia coli ATCC 25922 at 2 mM after overnight incubation by agar diffusion method; summary of the method: as §1
Escherichia coli [6] = assay: Antimicrobial activity against Escherichia coli X580 at 2 mM after overnight incubation by agar diffusion method
Enterococcus faecalis [7] = assay: Antimicrobial activity against vancomycin-resistant Enterococcus faecalis 1528 at 2 mM after overnight incubation by agar diffusion method; summary of the method: as §2
Staphylococcus aureus [8] = assay: Antimicrobial activity against methicillin-resistant Staphylococcus aureus 143/93 at 2 mM after overnight incubation by agar diffusion method; summary of the method: as §2

Row | Compound | zone of inhibition at 2000 µM (Enterococcus faecalis [1]) | zone of inhibition at 2000 µM (Micrococcus luteus) | zone of inhibition at 2000 µM (Bacillus subtilis) | zone of inhibition at 2000 µM (Pseudomonas aeruginosa [2]) | zone of inhibition at 2000 µM (Mycolicibacterium vaccae) | zone of inhibition at 2000 µM (Pseudomonas aeruginosa [3]) | zone of inhibition at 2000 µM (Staphylococcus aureus [4]) | zone of inhibition at 2000 µM (Escherichia coli [5]) | zone of inhibition at 2000 µM (Escherichia coli [6]) | zone of inhibition at 2000 µM (Enterococcus faecalis [7]) | zone of inhibition at 2000 µM (Staphylococcus aureus [8])
1 | O=C1O[C@@H](COC(=O)N2OC3C=CC2C3)CN1c1ccc(N2CC[S+]([O-])CC2)c(F)c1 (some centres not stated) | 19 mm | 22 mm | 21 mm | 11 mm | 35 mm | 0 mm | 18 mm | 0 mm | – | – | –
2 | O=C(NO)OC[C@H]1CN(c2ccc(N3CCSCC3)c(F)c2)C(=O)O1 | 16 mm | 33 mm | 16 mm | 0 mm | – | 0 mm | 16 mm | 0 mm | 20 mm | – | –
3 | O=C(NO)OC[C@H]1CN(c2ccc(N3CCOCC3)c(F)c2)C(=O)O1 | 22 mm | 37 mm | 23 mm | 0 mm | – | 0 mm | 18 mm | 12 mm | 0 mm | – | –
4 | CC(C)(C)OC(=O)N1CCN(c2ccc(N3C[C@H](CO)OC3=O)cc2F)CC1 | 21 mm | 34.5 mm | 23 mm | 10 mm | – | 0 mm | 24 mm | 0 mm | – | – | –
5 | O=C1O[C@@H](CO)CN1c1ccc(N2CCOCC2)c(F)c1 | 21 mm | 38 mm | 26 mm | 11 mm | 43 mm | 0 mm | 23 mm | 0 mm | – | – | –
6 | O=C1O[C@@H](CO)CN1c1ccc(N2CCSCC2)c(F)c1 | 21.5 mm | 41 mm | 26 mm | 11 mm | 43 mm | 0 mm | 24 mm | 0 mm | – | – | –
7 | O=C(N[C@H]1C=C[C@@H](O)C1)OC[C@H]1CN(c2ccc(N3CCOCC3)c(F)c2)C(=O)O1 | – | – | 14 mm | 0 mm | 18 mm | – | 15 mm | – | – | 12 mm | 14 mm
8 | O=C(N[C@H]1C=C[C@@H](O)CC1)OC[C@H]1CN(c2ccc(N3CCOCC3)c(F)c2)C(=O)O1 | – | – | 13 mm | 0 mm | 0 mm | – | 14 mm | – | – | 12 mm | 14 mm
9 | O=C(N[C@H]1C=C[C@@H](O)CC1)OC[C@H]1CN(c2ccc(N3CCSCC3)c(F)c2)C(=O)O1 | 12 mm | 14 mm | 12 mm | 10 mm | 0 mm | 0 mm | 0 mm | 0 mm | – | – | –
10 | CC(C)(C)OC(=O)N1CCN(c2ccc(N3C[C@H](COC(=O)NO)OC3=O)cc2F)CC1 | 20 mm | 33 mm | 22 mm | 0 mm | – | 0 mm | 17 mm | 12 mm | 0 mm | – | –
11 | O=C1O[C@@H](COC(=O)N2OC3C=CC2C3)CN1c1ccc(N2CCOCC2)c(F)c1 (some centres not stated) | – | – | 17 mm | 0 mm | 30 mm | – | 15 mm | – | – | 19 mm | 25 mm
12 | O=C1O[C@@H](COC(=O)N2OC3C=CC2CC3)CN1c1ccc(N2CC[S+]([O-])CC2)c(F)c1 (some centres not stated) | 17 mm | 15 mm | 17 mm | 10 mm | 18 mm | 0 mm | 15 mm | 0 mm | – | – | –
13 | CC(C)(C)OC(=O)N1CCN(c2ccc(N3C[C@H](COC(=O)N[C@H]4C=C[C@@H](O)C4)OC3=O)cc2F)CC1 | 12.5 mm | 12 mm | 13 mm | 10 mm | 12 mm | 0 mm | 14 mm | 0 mm | – | – | –
14 | O=C(N[C@H]1C=C[C@@H](O)C1)OC[C@H]1CN(c2ccc(N3CCSCC3)c(F)c2)C(=O)O1 | 12.5 mm | 15 mm | 14 mm | 10 mm | 18 mm | 0 mm | 12.5 mm | 0 mm | – | – | –
15 | CC(=O)OC[C@H]1CN(c2ccc(N3CCOCC3)c(F)c2)C(=O)O1 | 24 mm | 38 mm | 26.5 mm | 17 mm | 43 mm | 0 mm | 26 mm | 0 mm | – | – | –
16 | CC(C)(C)OC(=O)N1CCN(c2ccc(N3C[C@H](COC(=O)N4OC5C=CC4C5)OC3=O)cc2F)CC1 (some centres not stated) | 19 mm | 16 mm | 12 mm | 0 mm | 19 mm | 14 mm | 13 mm | 0 mm | – | 16 mm | 19 mm
17 | CC(C)(C)OC(=O)N1CCN(c2ccc(N3C[C@H](COC(=O)N4OC5C=CC4CC5)OC3=O)cc2F)CC1 (some centres not stated) | – | – | 18 mm | 0 mm | 13 mm | – | 16 mm | – | – | 12 mm | 14 mm
18 | O=C1O[C@@H](COC(=O)N2OC3C=CC2CC3)CN1c1ccc(N2CCOCC2)c(F)c1 (some centres not stated) | – | – | 19 mm | 0 mm | 15 mm | – | 16 mm | – | – | 16 mm | 18 mm
19 | CC(C)(C)OC(=O)N1CCN(c2ccc(N3C[C@H](COC(=O)N[C@H]4C=C[C@@H](O)CC4)OC3=O)cc2F)CC1 | 12 mm | 0 mm | 0 mm | 12 mm | 0 mm | 0 mm | 0 mm | 0 mm | – | – | –
20 | O=C(O)c1cn(C2CC2)c2cc(N3CCNCC3)c(F)cc2c1=O [CIPROFLOXACIN] | 13 mm | 0 mm | 29.5 mm | 39 mm | 19 mm | 35 mm | 24 mm | 31 mm | – | 15 mm | 0 mm
21 | CC(=O)NC[C@H]1CN(c2ccc(N3CCOCC3)c(F)c2)C(=O)O1 [LINEZOLID] | 25 mm | 38 mm | 31 mm | 10 mm | 42 mm | 0 mm | 27 mm | 0 mm | 0 mm | – | –
